The source made the active and inactive calls. The rule behind the calls is not given here.
Assays:
[1] = Half-life was measured in (in vitro) dog liver slice experiments; type: ADME, Canis lupus familiaris; conditions: dog liver slices
Outline: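 Compounds at a final 12 μg/mL were incubated with dog liver slices at 37 °C for times up to 24 h. Medium was removed and frozen, then parent compound was quantified by HPLC. Half-life and % remaining at 24 h were reported.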

[2] = Half-life was measured in (in vitro) dog liver slice experiments following intravenous administration to dogs; type: ADME, organism-based, Canis lupus familiaris; conditions: in vivo
Outline: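 Beagle dogs were fasted overnight, with water available. They received 500 nmol/kg as a slow iv bolus into the saphenous vein. Jugular blood was sampled over 8 h, and plasma parent drug was measured by reverse-phase HPLC (electrochemical or derivatization/fluorescence detection).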

[3] = Oral bioavailability in dog; type: ADME, organism-based, Canis lupus familiaris; conditions: in vivo
Outline: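 Fasted beagle dogs (n = 3–6) received 500 nmol/kg by oral gavage or slow iv bolus. Jugular plasma was sampled over 8 h, and parent drug was measured by reverse-phase HPLC. Bioavailability is reported as mean ± SEM.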

IMR-32 [4] = test: Concentration required to elicit ganglionic receptors measured using [86Rb+] flux functional assay in a human neuroblastoma-derived IMR-32 cell line; type: cell-based
Outline: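 Ganglionic-type (α3-containing) receptor function assessed as 86Rb+ flux in human neuroblastoma IMR-32 cells; EC50 reported as mean ± SEM, n = 3–5.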

IMR-32 [5] = test: The maximal efficacy relative to 100 uM nicotine; type: functional, Homo sapiens
[6] = molecular target: Neuronal acetylcholine receptor subunit alpha-7 (Homo sapiens, UniProt P36544); test: Bindind affinity value obtained by measuring the displacement of radioligand [125I]alpha-bungarotoxin from K-28 cells stably express human Nicotinic acetylcholine receptor alpha7; type: cell-based
Neuronal acetylcholine receptor subunit alpha-7, sequence (P36544 whole entry): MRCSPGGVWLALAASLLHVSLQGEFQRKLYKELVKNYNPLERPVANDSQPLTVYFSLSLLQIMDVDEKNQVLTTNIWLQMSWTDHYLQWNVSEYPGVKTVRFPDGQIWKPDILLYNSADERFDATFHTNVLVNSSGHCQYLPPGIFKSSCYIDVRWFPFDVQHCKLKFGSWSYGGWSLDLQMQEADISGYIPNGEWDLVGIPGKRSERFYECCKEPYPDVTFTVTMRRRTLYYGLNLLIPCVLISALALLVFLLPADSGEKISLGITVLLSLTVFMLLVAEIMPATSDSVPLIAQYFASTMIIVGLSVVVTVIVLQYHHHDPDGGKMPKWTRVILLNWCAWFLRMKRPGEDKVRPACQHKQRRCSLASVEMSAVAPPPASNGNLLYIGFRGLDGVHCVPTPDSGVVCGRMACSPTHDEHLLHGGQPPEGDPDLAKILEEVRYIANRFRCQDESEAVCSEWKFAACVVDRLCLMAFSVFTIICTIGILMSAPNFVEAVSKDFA

[7] = molecular target: Neuronal acetylcholine receptor; test: Binding affinity value obtained by measuring the displacement of radioligand [3H](-)-cytisine from whole rat brain Nicotinic acetylcholine receptor
[8] = molecular target: Neuronal acetylcholine receptor; test: Binding affinity value obtained by measuring the displacement of radioligand [3H](-)-cytisine from a preparation of whole rat brain
Mus musculus [9] = test: Minimum dose of the drug (intraperitoneal) required that elicited a statistically significant response in mouse inhibitory avoidance assay; type: functional
Outline: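 Mice were dosed ip 15 min before training in a dark-light chamber, where entering the dark side was paired with a mild foot shock. The index of memory was latency to enter the dark chamber in a later test session.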

Mus musculus [10] = test: Minimum dose of the drug (intraperitoneal) required for elicited a statistically significant response in hypothermia assay; type: functional
Outline: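 Body temperature was taken by rectal probe inserted 3 cm, about 20 min after ip injection. The same mice had just completed a 15-min open-field activity session.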

Mus musculus [11] = test: Minimum dose of the drug (intraperitoneal) required for elicited a statistically significant response in seizure assay; type: functional
Mus musculus [12] = test: Minimum dose of the drug (intraperitoneal) required elicited a statistically significant response in locomotor activity assay; No significant effect at (0.0062-6.2) dose range; type: functional, organism-based

SMILES	half-life [1] [h]	half-life [2] [h]	bioavailability [3] [%]	EC50 (IMR-32 [4]) [µM]	Max (IMR-32 [5]) [%]	Ki [6] [µM]	Ki [7] [µM]	Ki [8] [µM]	EDmin (Mus musculus [9]) [µM/kg]	EDmin (Mus musculus [10]) [µM/kg]	EDmin (Mus musculus [11]) [µM/kg]	EDmin (Mus musculus [12])
Cc1ncccc1OC[C@H]1CCCN1	> 24	1.4	66	50	11	> 10						
Cc1ncccc1OC[C@H]1CCCN1C	8.5	0.61	4.9			> 10	3					
CN1CCC[C@H]1COc1cccnc1				63	100	1.53		0.00028				
Cc1ncccc1OC[C@@H]1CCCN1C	9	0.31	5.8	25	29	> 10						
Cc1cc([C@@H]2CCCN2C)on1 [ABT-418]	3	0.21	1.2	64	85	4.05			0.062	19	62	
CN1CCC[C@H]1c1cccnc1 [NICOTINE]					100				0.62	6.2	41	
Cc1ncccc1OC[C@@H]1CCCN1 [POZANICLINE]	> 24	1.6	61.5	150	8	> 10			0.62	>62	774	inactive
